This is a sample that favours compounds with a hit; in the whole collection about 3.9% have one here.
TAAR1 antagonist = human TAAR1 antagonism. Q96RJ0. CHO RD-HGA16 TAAR1, Fluo-8 calcium fluorescence, antagonist. inhibition, % at 3 µM. actives 1.5% (n = 360,000). AID 624466;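 active = inhibition above a per-plate cutoff, the mean inhibition of test compounds on that plate plus 3 SD, cut at about 49% in these data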
Target sequence (Q96RJ0 whole entry, looked up): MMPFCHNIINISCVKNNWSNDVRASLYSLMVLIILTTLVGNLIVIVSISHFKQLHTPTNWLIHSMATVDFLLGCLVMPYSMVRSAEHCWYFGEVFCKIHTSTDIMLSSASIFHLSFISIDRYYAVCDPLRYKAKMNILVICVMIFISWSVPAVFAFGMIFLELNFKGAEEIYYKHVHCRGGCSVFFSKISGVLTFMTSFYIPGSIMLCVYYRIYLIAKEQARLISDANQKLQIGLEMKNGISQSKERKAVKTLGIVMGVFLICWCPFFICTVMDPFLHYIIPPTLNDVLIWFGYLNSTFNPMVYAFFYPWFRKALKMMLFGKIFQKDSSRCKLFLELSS
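Test system: RD-HGA16 CHO cells with stable hTAAR1 and Gα16 / Probe or stimulus: EC80 β-phenethylamine stimulus / Times: seeding 17-24 h prior, 75-min 37 °C, 30-min RT dye loading / Detection: Fluo-8 calcium-sensitive fluorescence / Read-out basis: % inhibition scaled between DMSO and EC80 PEA controls / Repeats: singlicate, one well per test compound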
TAAR1 ag = human TAAR1 agonism. activation, % at 3 µM. Q96RJ0. CHO RD-HGA16 TAAR1, Fluo-8 calcium fluorescence; vehicle wells 0%, saturating PEA agonist 100%. actives 0.99% (n = 360,000);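 active = activation above the mean activation of all test compounds in the run plus 3 SD, cut at about 38% in these data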
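Benchmarks: low control DMSO, high control PEA (EC100); System: CHO RD-HGA16 cells carrying human TAAR1 plus Gα16; Detection: Fluo-8 fluorescence, 5 s baseline then 140 s kinetic read; Schedule: 17-24 h plating, Fluo-8 75 min 37 °C, 30 min RT; Read-out basis: % activation from peak over basal fluorescence ratio, DMSO-to-PEA scaled.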
M1 PAM = positive allosteric modulators of human M1 muscarinic receptor | CHO-K1 hM1, Fluo-8 calcium fluorescence, ACh EC20; 0% = ACh EC20, 100% = maximal ACh | activation, % at 3 µM | actives 0.088% (n = 360,000) | AID 588819; in the data active = activation above about 19%, passing the limit was not always enough
M1 antag = human CHRM1 antagonism | AID 588852 | CHO-K1 hM1, Fluo-8 calcium fluorescence, ACh EC80 antagonist | inhibition, % at 3 µM | P11229 | actives 1.3% (n = 360,000);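 active = percent inhibition above its own plate's cutoff, namely the mean of that plate's compound wells plus 3 SD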;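 note: peak over basal fluorescence ratio during 140 s after agonist addition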
HTR2A ag = mouse HTR2A agonism via beta-arrestin recruitment | P35363 | CHO-K1 mHTR2A beta-arrestin complementation, luminescence; percent of 30 µM serotonin response | activation, % at 7.6 µM | actives 0.66% (n = 360,000) | AID 624169;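 active = activation above a run cutoff, the mean activation of all tested compounds plus 3 SD, cut at about 14% in these data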
M1 ag = agonists of human M1 muscarinic receptor; P11229; activation, % at 3 µM; AID 588814; actives 0.33% (n = 360,000); CHO-K1 hM1, Fluo-8 calcium fluorescence, agonist mode; 0% DMSO, 100% acetylcholine EC100;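 active = activation above the run's mean compound activation plus 3 SD, cut at about 16% in these data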;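 note: peak over basal fluorescence ratio within a 140 s kinetic read after compound addition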
Of the large screens only hits and unclear results are named; the others gave an inactive call.

CC(=O)N1CCN(c2ccc(NCc3ccc(-c4ccc(Br)cc4)o3)cc2)CC1	TAAR1 antagonist 58
O=C(CN1CCN(C(=O)N2CCOCC2)CC1)Nc1cc(Cl)ccc1Cl	none
COc1cccc(Cl)c1NC(=O)N1CCN(c2ccnc3cc(Cl)ccc23)CC1	M1 antag 34
CCOC(=O)c1ccccc1NC(=O)C1CC(=O)N(c2ccccc2)C1 (stereo not drawn)	none
COc1ccccc1-c1ccc(=O)n(CC(=O)NC2CCc3ccccc32)n1 (stereo not drawn)	none
Cn1nc(C(F)(F)F)c(-c2ccc(Br)cc2)c1NC(=O)Nc1ccc(F)cc1F	M1 antag 38
CCN(CC)CCC#CC(O)(c1ccccc1)C1CCCCC1 (stereo not drawn)	M1 antag 99
COc1ccc2c(c1OC)C(=O)N1c3ccccc3SC21 (stereo not drawn)	none
Cc1sc2ncnc(N3CCC(C(=O)NNC(=O)COc4ccccc4Cl)CC3)c2c1C	M1 antag 32
C[C@@]12C(=O)Nc3ccc(Cl)cc3C(=O)N1[C@H]1c3cc(Cl)ccc3OC[C@@H]1[C@@H]2c1ccccc1	none
CCCC#C/C(CCC)=C1\c2ccccc2C(=O)N1c1ccccc1	none (no result: M1 PAM, M1 antag, HTR2A ag, M1 ag)
O=C(CCCCN1CCCCC1)c1ccccc1	none
Nc1cc([N+](=O)[O-])ccc1Nc1ccc(O)cc1	TAAR1 antagonist 56.6
O=C(Nc1ccccc1-c1nc2ccccc2[nH]1)c1ccc(N2C(=O)CCC2=O)cc1	TAAR1 antagonist 50
O=c1c(Cl)c(N2CCC3(CC2)OCCO3)cnn1C12CC3CC(CC(C3)C1)C2	none
CN(CCCNC(=O)c1cccc(N2CCCC2=O)c1)c1ccccc1	M1 antag 30
Oc1cc(O)cc(/C=C/c2ccc(O)c(O)c2)c1	M1 ag 27
Cc1c(Cl)cccc1NC(=O)CSc1ncnc2c1cnn2CCc1ccccc1	none
NC(COCc1ccccc1)c1csc(Nc2nncc3ccccc23)n1 (stereo not drawn)	none
CCC1(c2ccccc2)NC(=O)N(CC(=O)Nc2cccnc2Cl)C1=O (stereo not drawn)	none
NCCCCCc1nnc(SCc2cccc(Cl)c2)o1	M1 antag 29.9
O=C1C(Cl)=C(NCCCN2CCOCC2)C(=O)N1CCc1ccccc1	none
CC(C)COC(=O)N1CCCCC1c1cc(C(=O)NCc2cccnc2)no1 (stereo not drawn)	none
COc1ccnc(Oc2ccccc2)c1C(=O)N/C=N/OCc1ccc(F)cc1Cl	TAAR1 antagonist 61
COC(=O)C1=C(C)N(C)C(=NCc2ccc3c(c2)OCO3)NC1c1ccc(F)cc1 (stereo not drawn)	none (no result: M1 PAM, M1 antag, HTR2A ag, M1 ag)
CC(=O)c1ccc(N2CCN(C(=S)Nc3ccc(Oc4ccccc4)cc3)CC2)cc1	M1 antag 35.0
O=C(CSc1nc(Cc2ccccc2)nc2ccccc12)c1ccc2c(c1)OCCO2	HTR2A ag 19
COc1ccc(CCNC(=O)CNC(=O)Cn2ccc3ccccc3c2=O)cc1OC	none
O[Si](CCCN1CCCCC1)(c1ccc(F)cc1)C1CCCCC1 (stereo not drawn)	M1 antag 97
O=C(Nc1cccnc1)c1cn(-c2ccccc2)nc1-c1cccs1	TAAR1 antagonist 50
Oc1ccc(Nc2ccc3ccccc3c2)cc1	none
CC(C)(C)OC(=O)C[C@H]1C/C=C\C[C@@H](CC(=O)N[C@H](CO)Cc2ccccc2)C(=O)NC[C@H](c2ccccc2)OC1=O	none
C[C@@H]1ON(C)[C@H]2C[C@H]3c4cc(-c5ccc(F)cc5)ccc4CCN3C[C@@H]12	none (no result: M1 PAM, M1 antag, HTR2A ag, M1 ag)
CC1CN(CC(=O)NCc2ccc(Cl)cc2)CC(C)O1 (stereo not drawn)	none
O=c1c2c(-c3ccccc3)csc2nc2c3ccccc3c(NCCN3CCOCC3)nn12	M1 antag 91.8
O=C(NCCCN1CCCCC1)c1ccc2c(c1)NC(=O)c1ccccc1S2	M1 antag 42.8
CCn1c(SCC(=O)N2CCN(c3ccccc3)CC2)nc2c(c1=O)SC(C)C2 (stereo not drawn)	none
COc1ccc(CN(C)C(=O)c2cccc(Oc3ccccc3)c2)c(OC)c1OC	TAAR1 antagonist 54
CC(C)n1ncc2c(C(=O)NCCOc3ccccc3F)cc(C3CC3)nc21	TAAR1 antagonist 50
COc1cccc(COc2ccc3c(C)cc(=O)oc3c2)c1	none
CC1=C(C(=O)O)N2C(=O)C(NC(=O)c3ccc(F)cc3)C2SC1 (stereo not drawn)	none
N=C1/C(=C/c2coc3ccccc3c2=O)C(=O)N=C2SC(c3ccco3)=NN12	M1 antag 52, M1 ag 85 (no result: TAAR1 antagonist, TAAR1 ag)
O=C(c1ccc2c(c1)OCO2)C1CCCN(Cc2ccc3nsnc3c2)C1 (stereo not drawn)	M1 antag 78
COc1ccc(C(=O)C2CCCN(C3Cc4ccccc4C3)C2)cc1OC (stereo not drawn)	M1 antag 90
CNC(=O)CN(c1ccc2c(c1)OCCO2)S(C)(=O)=O	none
COc1ccc(OC)c2[nH]c(=O)c(CCNC(=O)c3cc4ccccc4o3)cc12	none
O=C(Nc1cc(=O)c2ccccc2o1)N1CCCCC1	none
O=S(=O)(Nc1ccc(F)cc1)c1ccc(S(=O)(=O)N2CCOCC2)cc1	TAAR1 ag 60.7, M1 ag 23.9
CC1=C(C(=O)N(C)C)CC(CC(=O)NCCCCc2ccccc2)C(=O)N1Cc1ccc(F)cc1 (stereo not drawn)	M1 ag 34.5
COc1ccc(OC)c(-c2nnc3n2N=C(c2ccc(OC(F)F)c(OCC4CC4)c2)CS3)c1	M1 antag 39.7
O=S(=O)(Nc1ccc2c(c1)OCCO2)c1ccc(F)cc1	TAAR1 ag 40.3
Cc1ccccc1S(=O)(=O)Cc1ccc(C(=O)N2CCN(c3cccc(C)c3C)CC2)o1	TAAR1 antagonist 73.2
Cc1ccccc1SCC(=O)OCC(=O)N(C)c1c(N)n(Cc2ccccc2)c(=O)[nH]c1=O	none
Cc1nn(C)c(Cl)c1C(=O)NCC(=O)Nc1ccc(C(C)C)cc1	none
CCC(Oc1ccccc1)C(=O)Nc1ccc(S(=O)(=O)Nc2cc(C)on2)cc1 (stereo not drawn)	M1 PAM 29
COC(=O)c1nn(-c2ccc(OC)cc2)c(=O)cc1NN	M1 antag 59
Cc1nn(Cc2ccccc2)c(Cl)c1C(=O)OCc1nnc(-c2ccc(Cl)cc2)o1	none
COc1cccc(N2CCN(c3nc(C)cc(=O)[nH]3)CC2)c1	none
CN(c1ccccc1)S(=O)(=O)c1cccc(NC(=O)COc2ccccc2)c1	TAAR1 antagonist 52.8
CC(=O)CSc1nnc(-c2ccc(S(=O)(=O)N3CCOCC3)cc2)n1C	none

Screening data as filed in PubChem BioAssay.
